One compound from PMC11439047 (Nature Communications, 2024) can be followed below.

Residue numbers refer to the chain shown, from its start.

Assay [1] has as its target T1, P2X1 receptor M214A (Homo sapiens, UniProt P51575, M214A).
T1 sequence (P51575 1-399 M214A): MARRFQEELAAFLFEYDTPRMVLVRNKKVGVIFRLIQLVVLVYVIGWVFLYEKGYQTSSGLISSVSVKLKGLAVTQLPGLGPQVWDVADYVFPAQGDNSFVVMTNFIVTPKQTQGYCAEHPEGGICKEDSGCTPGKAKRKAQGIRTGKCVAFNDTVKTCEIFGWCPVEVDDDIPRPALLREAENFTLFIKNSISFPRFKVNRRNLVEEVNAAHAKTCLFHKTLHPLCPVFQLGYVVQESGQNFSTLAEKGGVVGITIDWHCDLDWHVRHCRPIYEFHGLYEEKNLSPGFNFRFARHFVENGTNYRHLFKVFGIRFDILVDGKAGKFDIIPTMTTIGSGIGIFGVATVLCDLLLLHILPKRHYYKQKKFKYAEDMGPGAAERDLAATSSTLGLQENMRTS
Put plainly: Saturation radioligand binding with [3H]-α,β-methylene ATP.

Assay [2] concerns the target T2, P2X1 receptor R292A (Homo sapiens, UniProt P51575, R292A).
T2 sequence (P51575 1-399 R292A): T1 sequence (P51575 1-399 M214A) with A214M, R292A
Put plainly: Saturation radioligand binding with [3H]-α,β-methylene ATP. An outline of the steps: (§1)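 Whole HEK293 Flp-In T-REx cells stably expressing receptor, tetracycline-induced (150 ng/ml, 2 days), 15,000 cells/well, washed in HEPES binding buffer pH 7.4 with Ca2+/Mg2+. Increasing [3H]-α,β-methylene ATP added, 3 h room temperature with gentle agitation; non-specific binding with 10 μM ATP. Ice-cold 0.9% NaCl washes, scintillation counting (CCPM). Specific binding fitted one-site; values above 300 nM termed not defined.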

In assay [3] the target is T3, P2X1 receptor S286A (Homo sapiens, UniProt P51575, S286A).
T3 sequence (P51575 1-399 S286A): T1 sequence (P51575 1-399 M214A) with A214M, S286A
The description is as above. The gist of the method:
as §1

Assay [4] deals with T4, P2X1 receptor R139A (Homo sapiens, UniProt P51575, R139A).
T4 sequence (P51575 1-399 R139A): T1 sequence (P51575 1-399 M214A) with R139A, A214M
Kind of assay: Calcium ion influx assay. The class given is cell-based.

Assay [5] has as its target T5, P2X1 receptor R139P (Homo sapiens, UniProt P51575, R139P).
T5 sequence (P51575 1-399 R139P): T1 sequence (P51575 1-399 M214A) with R139P, A214M
Kind of assay: Calcium ion influx assay. It counts as cell-based. The following applies: maximal α,β-methylene ATP.

Assay [6] deals with T6, P2X1 receptor D170A (Homo sapiens, UniProt P51575, D170A).
T6 sequence (P51575 1-399 D170A): T1 sequence (P51575 1-399 M214A) with D170A, A214M
Put plainly: Saturation radioligand binding with [3H]-α,β-methylene ATP.

On to `Nc1ncnc2c1ncn2[C@@H]1O[C@H](COP(=O)(O)CP(=O)(O)OP(=O)(O)O)[C@@H](O)[C@H]1O` [α,β-methylene ATP], for which the “binding affinity compared to WT-P2X1” value in assay [1] is recorded as “beyond the threshold that could be accurately measured”; in assay [2], “reduced”; in assay [3], “comparable to that of WT-P2X1”; in assay [6], “beyond the threshold that could be accurately measured”. Besides, the “fold decrease in potency compared to WT-P2X1” value in assay [4] is on record as 3.5 fold. Also, the “desensitisation rate compared to WT-P2X1” value in assay [4] (maximal α,β-methylene ATP) and in assay [5] was “significantly slowed the desensitisation rate” in each case.
